Experiment [1] has as its system Plasma. The experiment is described as follows: Anticoagulant activity in human plasma assessed as partial thromboplastin time at 5 uM (reference value: 59 +/- 2.6 secs). Format: functional.
The target in experiment [2] is T1, Prothrombin (Bos taurus, UniProt P00735). In words: Inhibition of amidase activity of bovine thrombin using BPVANA as substrate after 15 to 40 mins.
Experiment [3] is described as follows: Inhibition of bovine trypsin using BANA as substrate after 15 to 30 mins. More on the design: species or system Bos taurus.
The test system of experiment [4] is Plasma. The experiment is described as follows: Anticoagulant activity in human plasma assessed as partial thromboplastin time at 0.1 mM (reference value: 59 +/- 2.6 secs). Type of experiment: functional.
The subject of experiment [5] is Plasma. The experiment is described as follows: Anticoagulant activity in human plasma assessed as partial thromboplastin time at 10 uM (reference value: 59 +/- 2.6 secs). Format: functional.
The next experiment deals with T2, Glandular kallikrein (Sus scrofa, UniProt P00752).
T2 sequence (P00752 whole entry): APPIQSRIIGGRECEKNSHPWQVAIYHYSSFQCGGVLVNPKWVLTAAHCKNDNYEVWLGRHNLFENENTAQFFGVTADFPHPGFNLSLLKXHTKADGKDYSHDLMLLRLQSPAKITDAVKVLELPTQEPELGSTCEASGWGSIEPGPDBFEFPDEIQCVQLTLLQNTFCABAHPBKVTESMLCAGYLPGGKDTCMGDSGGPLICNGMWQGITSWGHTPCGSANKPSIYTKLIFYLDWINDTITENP
In words: Inhibition of porcine pancreatic kallikrein using BANA as substrate after 15 to 180 mins. Put shortly:
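Porcine pancreatic kallikrein (635 Frey units/mg) amidase assay, pH 8.1, 37°, 15-180 min. […] Ki came from Dixon plots at two substrate concentrations. Means ± SD, n = 3.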

The species named for experiment [6] is Cavia porcellus. In words: Inhibition of guinea pig complement-mediated immune lysis of sheep red blood cells at 0.1 mM after 12 mins. Put shortly: (§1)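 Inhibitor in Tris/Mg/Ca/NaCl/gelatin buffer was preincubated 15 min at 37° with guinea pig complement (1:100 of 200 CH50/ml). Sheep erythrocytes (10^9/ml) presensitized with rabbit hemolysin (1:800) were added, and tubes incubated 12 min at 37°. Cold citrate-saline stopped lysis. Hemoglobin at 524 nm was converted to % inhibition via a complement standard curve, corrected for inhibitor lysis, in duplicate.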

The target in another experiment is Prothrombin (Bos taurus) (UniProt P00735). In words: Inhibition of bovine thrombin-mediated blood clotting formation in presence of human fibrinogen.
The species entered for experiment [7] is Cavia porcellus. In words: Inhibition of guinea pig complement-mediated immune lysis of sheep red blood cells at 10 uM after 12 mins. Put shortly:
as §1

The species entered for experiment [8] is Cavia porcellus. The experiment is described as follows: Inhibition of guinea pig complement-mediated immune lysis of sheep red blood cells at 30 uM after 12 mins. Put shortly: as §1
The target of experiment [9] is T1, Prothrombin. The experiment is described as follows: Inhibition of amidase activity of bovine thrombin using BANA as substrate after 15 to 40 mins.

pIC50, pKi: −log10 of the molar value.

Broadly, the pKi is the Ki on a negative log10 scale, so that one unit is a factor of ten. The inhibition is the change of the read-out against control, counted positive when it falls. A lower inhibition goes with a weak effect. The term pIC50 denotes −log10 of the IC50, conventionally taken in molar units.

With `Cl.N=C(N)c1ccc(OCc2ccc(COc3ccc(C(=N)N)cc3Br)cc2)c(Br)c1`, the results for the APTT in the experiment with Plasma [1], in the experiment with Plasma [4] and in the experiment on Plasma [5] were 96 s, 258 s and 110 s, respectively. Further, the pKi at Prothrombin [2] was 6.80; in experiment [3] it was 5.96; on Glandular kallikrein, 6.15.
On to `Cl.N=C(N)c1ccc(COc2ccc3ccc(OCc4ccc(C(=N)N)cc4)cc3c2)cc1`, for which the results for the inhibition in the experiment listed under Cavia porcellus [6], in the experiment filed under Cavia porcellus [7] and in the experiment filed under Cavia porcellus [8] were > 50%, 12.8% and 37.4%, respectively. The APTT in the experiment on Plasma [1] stood at 63 s; in the experiment on Plasma [5], 66 s. Further, the pIC50 at Prothrombin (Bos taurus) was 4.70. Further, the pKi in experiment [3] is 5.74; on Prothrombin [9] it was 5.31; on Glandular kallikrein, 5.55.
With `Cl.N=C(N)c1ccc(OCc2ccc(COc3ccc(C(=N)N)cc3)c3ccccc23)cc1`, the APTT in the experiment with Plasma [1] is recorded as 64 s; with Plasma [4] it was 203 s; in the experiment on Plasma [5] it was 71 s. In addition, the inhibition was determined as 2.9% in the experiment filed under Cavia porcellus [7] and 10.8% in the experiment filed under Cavia porcellus [8]. Moreover, the pKi is 5.72 in experiment [3], 5.18 at Prothrombin [9] and 5.60 on Glandular kallikrein.
For `N=C(N)c1ccc(OCc2c(Cl)c(Cl)c(COc3ccc(C(=N)N)cc3)c(Cl)c2Cl)cc1`, the inhibition was 0% in the experiment filed under Cavia porcellus [7] and > 50% in the experiment filed under Cavia porcellus [8]. Also, the negative logarithm of the Ki (pKi) is 5.92 in [3], 5.17 at Prothrombin [9] and 5.47 at Glandular kallikrein.
For the compound `Cl.N=C(N)c1cccc(OCc2ccc(COc3cccc(C(=N)N)c3)cc2)c1`, the inhibition in the experiment filed under Cavia porcellus [6] was 19.1%; in the experiment listed under Cavia porcellus [7] it was 5.6%; in the experiment filed under Cavia porcellus [8], 14%. Moreover, the APTT in the experiment on Plasma [1] is on record as 80 s; in the experiment on Plasma [4] it was 391 s; with Plasma [5], 122 s. The negative-log IC50 (pIC50) on Prothrombin (Bos taurus) was 4.89. Besides, the pKi is 5.21 in experiment [3], 5.30 at Prothrombin [9] and 5.24 at Glandular kallikrein.
As for `Cl.N=C(N)c1ccc(OCc2cccc(-c3cccc(COc4ccc(C(=N)N)cc4Br)c3)c2)c(Br)c1`, in the experiment on Plasma [1], the APTT was 62 s. Further, the pIC50 at Prothrombin (Bos taurus) was 5.00. The pKi at Prothrombin [2] was 6.57; in experiment [3], 6.60; at Glandular kallikrein it was 5.66.
For `Cl.N=C(N)c1cccc(OCc2cccc(COc3cccc(C(=N)N)c3)c2)c1`, the inhibition in the experiment listed under Cavia porcellus [6] worked out at 34%; in the experiment listed under Cavia porcellus [7], 0%; in the experiment listed under Cavia porcellus [8], 13.7%. Also, the APTT with Plasma [1] was 92 s; in the experiment with Plasma [4], 714 s; in the experiment with Plasma [5] it was 112 s. Also, the pIC50 at Prothrombin (Bos taurus) was 5.19. In addition, the pKi in [3] is 5.49; on Prothrombin [9], 5.34; on Glandular kallikrein, 5.47.
With `Cl.N=C(N)c1ccc(OCc2cccc(-c3cccc(COc4ccc(C(=N)N)cc4)c3)c2)cc1`, the APTT is 72 s in the experiment on Plasma [1], 412 s in the experiment on Plasma [4] and 83 s in the experiment with Plasma [5]. For the same compound, the pIC50 on Prothrombin (Bos taurus) is 6.14. For the same compound, the pKi is 6.24 on Prothrombin [2], 5.85 in [3] and 5.80 on Glandular kallikrein.
For `N=C(N)c1ccc(OCCCCCOc2ccc(C(=N)N)cc2Br)c(Br)c1`, the inhibition was > 50% in the experiment filed under Cavia porcellus [6], 20.8% in the experiment filed under Cavia porcellus [7] and 28.5% in the experiment listed under Cavia porcellus [8].
`N=C(N)c1cccc(OCc2ccc3cc(COc4cccc(C(=N)N)c4)ccc3c2)c1`: the pIC50 at Prothrombin (Bos taurus) was 4.14. The inhibition in the experiment filed under Cavia porcellus [7] is 36.6%; in the experiment filed under Cavia porcellus [8], 47%. Further, the pKi in experiment [3] is 5.23; on Prothrombin [9], 5.29; at Glandular kallikrein it was 5.26.
On to `N=C(N)c1ccc(OCCCOc2ccc(C(=N)N)cc2Br)c(Br)c1`, for which the inhibition was 19.1% in the experiment listed under Cavia porcellus [6], 6.3% in the experiment filed under Cavia porcellus [7] and 26.9% in the experiment filed under Cavia porcellus [8].
For the compound `Cl.N=C(N)c1cccc(COc2cccc3c(OCc4cccc(C(=N)N)c4)cccc23)c1`, the inhibition in the experiment filed under Cavia porcellus [6] is 39%; in the experiment filed under Cavia porcellus [7], 0%; in the experiment filed under Cavia porcellus [8] it was 8.9%. The APTT came to 65 s in the experiment with Plasma [1] and 75 s with Plasma [5]. In addition, the figures for the pKi (in experiment [3]; at Glandular kallikrein) were 6.38 and 5.66, respectively.
Take `Cl.N=C(N)c1ccc(OCc2cccc(COc3ccc(C(=N)N)cc3)c2)cc1`: the inhibition in the experiment listed under Cavia porcellus [6] was determined as 24.9%; in the experiment listed under Cavia porcellus [7], 0%; in the experiment listed under Cavia porcellus [8] it was 10.3%. The APTT in the experiment on Plasma [1] was found to be 87 s; with Plasma [5], 117 s. Further, the pIC50 on Prothrombin (Bos taurus) was 4.60. The figures for the negative-log Ki (pKi) (in [3]; at Prothrombin [9]; on Glandular kallikrein) were 5.46, 5.32 and 5.17, respectively.
For `Cl.N=C(N)c1ccc(OCc2cc(COc3ccc(C(=N)N)cc3)c3ccccc3c2)cc1`, the inhibition is > 50% in the experiment filed under Cavia porcellus [6], 5.6% in the experiment filed under Cavia porcellus [7] and 15.3% in the experiment filed under Cavia porcellus [8]. The APTT in the experiment on Plasma [1] stood at 62 s; with Plasma [4], 147 s; in the experiment with Plasma [5] it was 67 s. Further, at Prothrombin (Bos taurus), the pIC50 was 4.82. The pKi is 5.74 in experiment [3], 5.28 on Prothrombin [9] and 5.98 on Glandular kallikrein.
Turning to `CC[n+]1c(-c2ccccc2)c2cc(NN=Nc3cccc(C(=N)N)c3)ccc2c2ccc(NN=Nc3cccc(C(=N)N)c3)cc21`, the inhibition was > 50% in the experiment listed under Cavia porcellus [6], 50% in the experiment filed under Cavia porcellus [7] and > 50% in the experiment listed under Cavia porcellus [8].
Consider `Cl.N=C(N)c1cccc(OCc2cccc(-c3cccc(COc4cccc(C(=N)N)c4)c3)c2)c1`, for which the APTT in the experiment with Plasma [1] was 73 s; in the experiment on Plasma [5], 93 s. Besides, at Prothrombin (Bos taurus), the pIC50 was 5.40. Besides, the pKi was 5.40 in [3], 5.78 on Prothrombin [9] and 5.75 on Glandular kallikrein.
`Cl.N=C(N)c1ccc(OCc2c(Cl)c(Cl)c(Cl)c(COc3ccc(C(=N)N)cc3)c2Cl)cc1`: the figures for the inhibition in the experiment listed under Cavia porcellus [6], in the experiment filed under Cavia porcellus [7] and in the experiment listed under Cavia porcellus [8] were > 50%, 5.9% and > 50%, respectively. Moreover, the values for the APTT in the experiment with Plasma [1] and in the experiment on Plasma [5] were 62 s and 76 s, respectively. The pIC50 at Prothrombin (Bos taurus) was 5.10. The pKi is 5.89 in experiment [3], 5.82 at Prothrombin [9] and 5.28 on Glandular kallikrein.
For `N=C(N)c1ccc(COc2ccc3cc(OCc4ccc(C(=N)N)cc4)ccc3c2)cc1`, the figures for the pKi (in experiment [3]; on Prothrombin [9]; at Glandular kallikrein) were 5.49, 5.22 and 5.01, respectively.
On to `N=C(N)c1ccc(OCCCCCOc2ccc(C(=N)N)cc2I)c(I)c1`, for which the figures for the inhibition in the experiment filed under Cavia porcellus [7] and in the experiment filed under Cavia porcellus [8] were 26.9% and > 50%, respectively.
Take `Cl.N=C(N)c1ccc(COc2cccc3c(OCc4ccc(C(=N)N)cc4)cccc23)cc1`: the inhibition in the experiment listed under Cavia porcellus [6], in the experiment listed under Cavia porcellus [7] and in the experiment listed under Cavia porcellus [8] was 0% throughout. The results for the APTT with Plasma [1], in the experiment on Plasma [4] and in the experiment on Plasma [5] were 60 s, 141 s and 61 s, respectively. Moreover, the negative-log Ki (pKi) in experiment [3] was 5.55; at Glandular kallikrein, 5.07.
With `Cl.N=C(N)c1cccc(COc2ccc3cc(OCc4cccc(C(=N)N)c4)ccc3c2)c1`, the results for the inhibition in the experiment filed under Cavia porcellus [6], in the experiment listed under Cavia porcellus [7] and in the experiment listed under Cavia porcellus [8] were > 50%, 11% and > 50%, respectively. The APTT with Plasma [1] turned out to be 61 s; in the experiment on Plasma [4], 277 s; in the experiment with Plasma [5] it was 72 s. At Prothrombin (Bos taurus), the negative logarithm of the IC50 (pIC50) is 4.52. The pKi in experiment [3] was 5.49; on Prothrombin [9], 5.62; on Glandular kallikrein, 5.26.

These data come from ChEMBL document CHEMBL3271968, “Novel bis(benzamidino) compounds with an aromatic central link. Inhibitors of thrombin, pancreatic kallikrein, trypsin, and complement” (J Med Chem, 1976).
